# Test results published in ChEMBL document CHEMBL1221233, “4''-O-(omega-Quinolylamino-alkylamino)propionyl derivatives of selected macrolides with the activity against the key erythromycin resistant respiratory pathogens” (2010).
# Key:
# Format in all cases: functional
# [1] = system: Staphylococcus aureus; assay: Antibacterial activity against efflux-mediated macrolide-resistance Staphylococcus aureus PK1 by broth microdilution method
# Procedure, shortened: (§1)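 Staphylococci were grown on Mueller-Hinton agar and then tested by CLSI-guideline broth microdilution against two-fold serial dilutions of compound. The result was recorded as the minimum inhibitory concentration.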
# [2] = system: Streptococcus pyogenes; assay: Antibacterial activity against efflux-mediated macrolide-resistance Streptococcus pyogenes 2 Finland by broth microdilution method
# Procedure, shortened: (§2)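 MIC by CLSI broth microdilution. In the streptococcal medium, 5% horse serum replaced lysed blood. Compounds were tested as two-fold serial dilutions. Strains were first grown on Columbia agar with 5% sheep blood. The MIC was read as the lowest concentration inhibiting growth.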
# [3] = system: Streptococcus pneumoniae; assay: Antibacterial activity against inducible resistance to macrolide and constitutive resistance to lincosamide Streptococcus pneumoniae 134 GR M by broth microdilution method; procedure, shortened: as §2
# [4] = system: Streptococcus pneumoniae; assay: Antibacterial activity against constitutive MLS resistance Streptococcus pneumoniae 58 by broth microdilution method; procedure, shortened: as §2
# [5] = system: Haemophilus influenzae; assay: Antibacterial activity against Haemophilus influenzae ATCC 49247 by broth microdilution method
# Procedure, shortened: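 MIC by broth microdilution following CLSI guidelines, expressed in units of lg/mL. Twofold dilutions prepared in 96-well plates. H. influenzae grown on Mueller-Hinton chocolate agar before testing.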
# [6] = system: Streptococcus pyogenes; assay: Antibacterial activity against constitutive MLS resistance sStreptococcus pyogenes 166 GR-Micro by broth microdilution method; procedure, shortened: as §2
# [7] = system: Staphylococcus aureus; assay: Antibacterial activity against inducible resistance to macrolide, licosamide and streptogramin Staphylococcus aureus 90256 by broth microdilution method; procedure, shortened: as §1
# [8] = system: Streptococcus pneumoniae; assay: Antibacterial activity against efflux-mediated macrolide-resistance Streptococcus pneumoniae Ci137 by broth microdilution method; procedure, shortened: as §2
Compound,MIC [1],MIC [2],MIC [3],MIC [4],MIC [5],MIC [6],MIC [7],MIC [8]
CC[C@H]1OC(=O)[C@H](C)[C@@H](O[C@H]2C[C@@](C)(OC)[C@@H](OC(=O)CCNCCNc3cc4c(cc3F)c(=O)c(C(=O)O)cn4C3CC3)[C@H](C)O2)[C@H](C)[C@@H](O[C@@H]2O[C@H](C)C[C@H](N(C)C)[C@H]2O)[C@](C)(O)C[C@@H](C)C(=O)[C@H](C)[C@@H](O)[C@]1(C)O,0.5 µg/mL,≤ 0.125 µg/mL,0.25 µg/mL,≤ 0.125 µg/mL,8 µg/mL,0.5 µg/mL,4 µg/mL,≤ 0.125 µg/mL
CC[C@H]1OC(=O)[C@H](C)[C@@H](O[C@H]2C[C@@](C)(OC)[C@@H](OC(=O)CCNCCCCNc3cc4c(cc3F)c(=O)c(C(=O)O)cn4C3CC3)[C@H](C)O2)[C@H](C)[C@@H](O[C@@H]2O[C@H](C)C[C@H](N(C)C)[C@H]2O)[C@](C)(O)C[C@@H](C)C(=O)[C@H](C)[C@@H](O)[C@]1(C)O,2 µg/mL,≤ 0.125 µg/mL,2 µg/mL,8 µg/mL,2 µg/mL,8 µg/mL,> 64 µg/mL,≤ 0.125 µg/mL
CC[C@H]1OC(=O)[C@H](C)[C@@H](O[C@H]2C[C@@](C)(OC)[C@@H](OC(=O)CCNCCNc3cc4c(=O)c(C(=O)O)cn(C5CC5)c4cc3Cl)[C@H](C)O2)[C@H](C)[C@@H](O[C@@H]2O[C@H](C)C[C@H](N(C)C)[C@H]2O)[C@](C)(O)C[C@@H](C)C(=O)[C@H](C)[C@@H](O)[C@]1(C)O,0.5 µg/mL,≤ 0.125 µg/mL,≤ 0.125 µg/mL,≤ 0.125 µg/mL,2 µg/mL,≤ 0.125 µg/mL,4 µg/mL,≤ 0.125 µg/mL
CC[C@H]1OC(=O)[C@H](C)[C@@H](O[C@H]2C[C@@](C)(OC)[C@@H](OC(=O)CCNCCNc3ccc4c(c3)c(=O)c(C(=O)O)cn4C3CC3)[C@H](C)O2)[C@H](C)[C@@H](O[C@@H]2O[C@H](C)C[C@H](N(C)C)[C@H]2O)[C@](C)(O)C[C@@H](C)C(=O)[C@H](C)[C@@H](O)[C@]1(C)O,8 µg/mL,≤ 0.125 µg/mL,≤ 0.125 µg/mL,≤ 0.125 µg/mL,1 µg/mL,≤ 0.125 µg/mL,4 µg/mL,≤ 0.125 µg/mL
CC[C@H]1OC(=O)[C@H](C)[C@@H](O[C@H]2C[C@@](C)(OC)[C@@H](OC(=O)CCNCCCNc3cc4c(cc3F)c(=O)c(C(=O)O)cn4C3CC3)[C@H](C)O2)[C@H](C)[C@@H](O[C@@H]2O[C@H](C)C[C@H](N(C)C)[C@H]2O)[C@](C)(O)C[C@@H](C)C(=O)[C@H](C)[C@@H](O)[C@]1(C)O,1 µg/mL,≤ 0.125 µg/mL,2 µg/mL,0.25 µg/mL,8 µg/mL,2 µg/mL,64 µg/mL,≤ 0.125 µg/mL
CC[C@H]1OC(=O)[C@H](C)[C@@H](O[C@H]2C[C@@](C)(OC)[C@@H](OC(=O)CCNCCNc3cc4c(=O)c(C(=O)OC)cn(C5CC5)c4cc3Cl)[C@H](C)O2)[C@H](C)[C@@H](O[C@@H]2O[C@H](C)C[C@H](N(C)C)[C@H]2O)[C@](C)(O)C[C@@H](C)C(=O)[C@H](C)[C@@H](O)[C@]1(C)O,16 µg/mL,≤ 0.125 µg/mL,≤ 0.125 µg/mL,≤ 0.125 µg/mL,2 µg/mL,0.125 µg/mL,> 64 µg/mL,≤ 0.125 µg/mL
CC[C@H]1OC(=O)[C@H](C)[C@@H](O[C@H]2C[C@@](C)(OC)[C@@H](OC(=O)CCNCCNc3ccc4c(=O)c(C(=O)O)cn(C)c4c3)[C@H](C)O2)[C@H](C)[C@@H](O[C@@H]2O[C@H](C)C[C@H](N(C)C)[C@H]2O)[C@](C)(O)C[C@@H](C)C(=O)[C@H](C)[C@@H](O)[C@]1(C)O,1 µg/mL,1 µg/mL,≤ 0.125 µg/mL,≤ 0.125 µg/mL,8 µg/mL,≤ 0.125 µg/mL,4 µg/mL,≤ 0.125 µg/mL
CC[C@H]1OC(=O)[C@H](C)[C@@H](O[C@H]2C[C@@](C)(OC)[C@@H](OC(=O)CCNCCNc3ccc4c(=O)c(C(=O)O)cn(CC)c4c3)[C@H](C)O2)[C@H](C)[C@@H](O[C@@H]2O[C@H](C)C[C@H](N(C)C)[C@H]2O)[C@](C)(O)C[C@@H](C)C(=O)[C@H](C)[C@@H](O)[C@]1(C)O,0.5 µg/mL,≤ 0.125 µg/mL,≤ 0.125 µg/mL,≤ 0.125 µg/mL,2 µg/mL,≤ 0.125 µg/mL,1 µg/mL,≤ 0.125 µg/mL
CC[C@H]1OC(=O)[C@H](C)[C@@H](O[C@H]2C[C@@](C)(OC)[C@@H](OC(=O)CCNCCNc3ccc4c(=O)c(C(=O)O)cn(C5CC5)c4c3)[C@H](C)O2)[C@H](C)[C@@H](O[C@@H]2O[C@H](C)C[C@H](N(C)C)[C@H]2O)[C@](C)(O)C[C@@H](C)C(=O)[C@H](C)[C@@H](O)[C@]1(C)O,8 µg/mL,≤ 0.125 µg/mL,≤ 0.125 µg/mL,≤ 0.125 µg/mL,2 µg/mL,≤ 0.125 µg/mL,8 µg/mL,≤ 0.125 µg/mL
CC[C@H]1OC(=O)[C@H](C)[C@@H](O[C@H]2C[C@@](C)(OC)[C@@H](OC(=O)CCNCCCCNc3ccc4c(=O)c(C(=O)O)cn(C)c4c3)[C@H](C)O2)[C@H](C)[C@@H](O[C@@H]2O[C@H](C)C[C@H](N(C)C)[C@H]2O)[C@](C)(O)C[C@@H](C)C(=O)[C@H](C)[C@@H](O)[C@]1(C)O,4 µg/mL,0.25 µg/mL,2 µg/mL,4 µg/mL,> 32 µg/mL,16 µg/mL,> 32 µg/mL,4 µg/mL
CC[C@H]1OC(=O)[C@H](C)[C@@H](O[C@H]2C[C@@](C)(OC)[C@@H](OC(=O)CCNCCNc3ccc4c(=O)c(C(=O)O)cn(C)c4c3)[C@H](C)O2)[C@H](C)[C@@H](O[C@@H]2O[C@H](C)C[C@H](N(C)C)[C@H]2O)[C@](C)(O)C[C@@H](C)CN(C)[C@H](C)[C@@H](O)[C@]1(C)O,2 µg/mL,≤ 0.125 µg/mL,≤ 0.125 µg/mL,≤ 0.125 µg/mL,8 µg/mL,≤ 0.125 µg/mL,4 µg/mL,≤ 0.125 µg/mL
CC[C@H]1OC(=O)[C@H](C)[C@@H](O[C@H]2C[C@@](C)(OC)[C@@H](OC(=O)CCNCCNc3ccc4c(=O)c(C(=O)O)cn(CC)c4c3)[C@H](C)O2)[C@H](C)[C@@H](O[C@@H]2O[C@H](C)C[C@H](N(C)C)[C@H]2O)[C@](C)(O)C[C@@H](C)CN(C)[C@H](C)[C@@H](O)[C@]1(C)O,2 µg/mL,≤ 0.125 µg/mL,≤ 0.125 µg/mL,≤ 0.125 µg/mL,4 µg/mL,≤ 0.125 µg/mL,4 µg/mL,≤ 0.125 µg/mL
CC[C@H]1OC(=O)[C@H](C)[C@@H](O[C@H]2C[C@@](C)(OC)[C@@H](OC(=O)CCNCCNc3ccc4c(=O)c(C(=O)O)cn(C5CC5)c4c3)[C@H](C)O2)[C@H](C)[C@@H](O[C@@H]2O[C@H](C)C[C@H](N(C)C)[C@H]2O)[C@](C)(O)C[C@@H](C)CN(C)[C@H](C)[C@@H](O)[C@]1(C)O,1 µg/mL,≤ 0.125 µg/mL,≤ 0.125 µg/mL,≤ 0.125 µg/mL,4 µg/mL,≤ 0.125 µg/mL,2 µg/mL,≤ 0.125 µg/mL
CC[C@H]1OC(=O)[C@H](C)[C@@H](O[C@H]2C[C@@](C)(OC)[C@@H](OC(=O)CCNCCNc3ccc4c(=O)c(C(=O)O)cn(C)c4c3)[C@H](C)O2)[C@H](C)[C@@H](O[C@@H]2O[C@H](C)C[C@H](N(C)C)[C@H]2O)[C@](C)(O)C[C@@H](C)NC(=O)[C@H](C)[C@@H](O)[C@]1(C)O,4 µg/mL,2 µg/mL,1 µg/mL,1 µg/mL,16 µg/mL,0.5 µg/mL,32 µg/mL,1 µg/mL
CC[C@H]1OC(=O)[C@H](C)[C@@H](O[C@H]2C[C@@](C)(OC)[C@@H](OC(=O)CCNCCNc3ccc4c(=O)c(C(=O)O)cn(C5CC5)c4c3)[C@H](C)O2)[C@H](C)[C@@H](O[C@@H]2O[C@H](C)C[C@H](N(C)C)[C@H]2O)[C@](C)(O)C[C@@H](C)NC(=O)[C@H](C)[C@@H](O)[C@]1(C)O,64 µg/mL,≤ 0.125 µg/mL,64 µg/mL,32 µg/mL,8 µg/mL,32 µg/mL,64 µg/mL,≤ 0.125 µg/mL
CC[C@H]1OC(=O)[C@H](C)[C@@H](O[C@H]2C[C@@](C)(OC)[C@@H](OC(=O)CCNCCCCNc3ccc4c(=O)c(C(=O)O)cn(C)c4c3)[C@H](C)O2)[C@H](C)[C@@H](O[C@@H]2O[C@H](C)C[C@H](N(C)C)[C@H]2O)[C@](C)(O)C[C@@H](C)NC(=O)[C@H](C)[C@@H](O)[C@]1(C)O,16 µg/mL,8 µg/mL,16 µg/mL,32 µg/mL,> 32 µg/mL,32 µg/mL,> 32 µg/mL,4 µg/mL
CC[C@H]1OC(=O)[C@H](C)[C@@H](O[C@H]2C[C@@](C)(OC)[C@@H](OC(=O)CCNCCCCNc3ccc4c(=O)c(C(=O)O)cn(CC)c4c3)[C@H](C)O2)[C@H](C)[C@@H](O[C@@H]2O[C@H](C)C[C@H](N(C)C)[C@H]2O)[C@](C)(O)C[C@@H](C)NC(=O)[C@H](C)[C@@H](O)[C@]1(C)O,8 µg/mL,8 µg/mL,8 µg/mL,16 µg/mL,> 32 µg/mL,32 µg/mL,> 32 µg/mL,2 µg/mL
